{"source": "PubChem BioAssay AID488936", "about": "(Broad Institute, 2010)", "note": "Activity calls are given as the source filed them.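 The calls were made as follows: active = compounds lowering caspase luminescence whose fitted AC50 is at most ten times their top valid dose; inconclusive = flat partial inhibition or a poor quality curve fit; inactive = the rest.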", "data": [{"test_system": "not listed separately", "assay": "reduction of caspase-3/7 signal in INS-1E – INS-1E rat cells, dry powder, set 2, orthogonal assay for beta-cell apoptosis inhibitor project, dose response (AID 488936)", "settings": "INS-1E cytokine-induced caspase-3/7 luminescence, 48 h; at 23.5 µM (top of the series)", "summary_of_the_method": "(§1)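 reagent = cytokine mix of IFN-gamma 50, TNF-alpha 25, IL-1β 10 ng/mL | material = rat INS-1E insulinoma beta cells, cytokine-induced apoptosis model | incubation = 48 h cytokine and compound exposure, 1 h detection | technique = Caspase-Glo 3/7 luminescence | evaluation = Caspase-3/7 IC50 from dose-response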", "values": [{"molecule": "C[C@@H]1CN([C@@H](C)CO)C(=O)c2cccc(NC(=O)Nc3cccc4ccccc34)c2O[C@H]1CN(C)C(=O)Nc1ccc(C(F)(F)F)cc1", "activity change, negative = inhibition": "45.3% (inactive)"}, {"molecule": "C[C@@H]1CN([C@@H](C)CO)C(=O)c2cccc(NC(=O)Nc3cccc4ccccc34)c2O[C@H]1CN(C)C(=O)Nc1ccccc1", "activity change, negative = inhibition": "14.9% (inactive)"}, {"molecule": "COc1ccc(S(=O)(=O)N(C)C[C@@H]2Oc3c(NS(=O)(=O)c4ccc(C)cc4)cccc3C(=O)N([C@@H](C)CO)C[C@H]2C)cc1", "activity change, negative = inhibition": "-2.16% (inactive)"}, {"molecule": "COc1ccc(S(=O)(=O)N(C)C[C@@H]2Oc3c(cccc3N(C)C)C(=O)N([C@@H](C)CO)C[C@H]2C)cc1", "activity change, negative = inhibition": "-4.48% (inactive)"}, {"molecule": "COc1ccc(S(=O)(=O)N(C)C[C@@H]2Oc3c(NC(=O)C4CC4)cccc3C(=O)N([C@@H](C)CO)C[C@H]2C)cc1", "activity change, negative = inhibition": "-6.93% (inactive)"}, {"molecule": "COc1ccc(S(=O)(=O)N(C)C[C@@H]2Oc3c(NC(=O)C4CCOCC4)cccc3C(=O)N([C@@H](C)CO)C[C@H]2C)cc1", "activity change, negative = inhibition": "-8.46% (inactive)"}]}, {"test_system": "not listed separately", "assay": "reduction of caspase-3/7 signal in INS-1E – INS-1E rat cells, dry powder, set 2, orthogonal assay for beta-cell apoptosis inhibitor project, dose response (AID 488936)", "settings": "INS-1E cytokine-induced caspase-3/7 luminescence, 48 h; at 26 µM (top of the series)", "summary_of_the_method": "as §1", "values": [{"molecule": "COc1ccc(S(=O)(=O)N(C)C[C@@H]2Oc3c(NC(=O)Nc4cccc5ccccc45)cccc3C(=O)N([C@H](C)CO)C[C@@H]2C)cc1", "activity change, negative = inhibition": "-4.27% (inactive)"}, {"molecule": "COc1ccc(S(=O)(=O)N(C)C[C@@H]2Oc3c(NS(=O)(=O)c4ccc(Cl)cc4)cccc3C(=O)N([C@@H](C)CO)C[C@H]2C)cc1", "activity change, negative = inhibition": "-4.43% (inactive)"}, {"molecule": "COc1ccc(NC(=O)N(C)C[C@@H]2Oc3c(NC(=O)Nc4cccc5ccccc45)cccc3C(=O)N([C@@H](C)CO)C[C@H]2C)cc1", "activity change, negative = inhibition": "18.3% (inactive)"}, {"molecule": "COc1ccc(S(=O)(=O)N(C)C[C@@H]2Oc3c(NC(=O)Nc4cccc5ccccc45)cccc3C(=O)N([C@@H](C)CO)C[C@@H]2C)cc1", "activity change, negative = inhibition": "-6.51% (inactive)"}, {"molecule": "C[C@@H]1CN([C@@H](C)CO)C(=O)c2cccc(NC(=O)Nc3cccc4ccccc34)c2O[C@H]1CN(C)S(=O)(=O)c1ccc2c(c1)OCCCO2", "activity change, negative = inhibition": "0.778% (inactive)"}, {"molecule": "C[C@@H]1CN([C@@H](C)CO)C(=O)c2cccc(NC(=O)Nc3ccc(F)cc3)c2O[C@H]1CN(C)S(=O)(=O)c1ccc(F)cc1", "activity change, negative = inhibition": "-8.56% (inactive)"}, {"molecule": "COc1ccc(S(=O)(=O)N(C)C[C@@H]2Oc3c(NC(=O)Nc4ccc(F)cc4)cccc3C(=O)N([C@H](C)CO)C[C@H]2C)cc1", "activity change, negative = inhibition": "-6.01% (inactive)"}, {"molecule": "COc1ccc(S(=O)(=O)N(C)C[C@@H]2Oc3c(NS(=O)(=O)c4cn(C)cn4)cccc3C(=O)N([C@@H](C)CO)C[C@H]2C)cc1", "activity change, negative = inhibition": "-6.15% (inactive)"}, {"molecule": "C[C@@H]1CN([C@@H](C)CO)C(=O)c2cccc(NC(=O)Nc3cccc4ccccc34)c2O[C@H]1CN(C)S(=O)(=O)c1ccc2c(c1)OCO2", "activity change, negative = inhibition": "-4.01% (inactive)"}, {"molecule": "COc1ccc(S(=O)(=O)N(C)C[C@H]2Oc3c(NC(=O)Nc4cccc5ccccc45)cccc3C(=O)N([C@H](C)CO)C[C@@H]2C)cc1", "activity change, negative = inhibition": "3.23% (inactive)"}, {"molecule": "Cc1noc(C)c1NC(=O)N(C)C[C@@H]1Oc2c(NC(=O)Nc3cccc4ccccc34)cccc2C(=O)N([C@@H](C)CO)C[C@H]1C", "activity change, negative = inhibition": "-0.569% (inactive)"}, {"molecule": "C[C@@H]1CN([C@@H](C)CO)C(=O)c2cccc(NC(=O)Nc3ccccc3)c2O[C@H]1CN(C)S(=O)(=O)c1ccc(Cl)cc1", "activity change, negative = inhibition": "-7.25% (inactive)"}, {"molecule": "COc1ccc(S(=O)(=O)N(C)C[C@@H]2Oc3c(NC(=O)c4ccc(-c5nccs5)cc4)cccc3C(=O)N([C@@H](C)CO)C[C@H]2C)cc1", "activity change, negative = inhibition": "6.99% (inactive)"}, {"molecule": "C[C@@H]1CN([C@@H](C)CO)C(=O)c2cccc(NC(=O)Nc3cccc4ccccc34)c2O[C@H]1CN(C)S(=O)(=O)c1cccc(F)c1", "activity change, negative = inhibition": "6.97% (inactive)"}, {"molecule": "Cc1ccc(S(=O)(=O)N(C)C[C@H]2Oc3c(NC(=O)Nc4cccc5ccccc45)cccc3C(=O)N([C@@H](C)CO)C[C@@H]2C)cc1", "activity change, negative = inhibition": "29.7% (inactive)"}, {"molecule": "COc1ccc(S(=O)(=O)N(C)C[C@@H]2Oc3c(NC(=O)Nc4cccc5ccccc45)cccc3C(=O)N(C(C)C)C[C@H]2C)cc1", "activity change, negative = inhibition": "-6.92% (inactive)"}, {"molecule": "C[C@@H]1CN([C@@H](C)CO)C(=O)c2cccc(NC(=O)Nc3cccc4ccccc34)c2O[C@H]1CN(C)S(=O)(=O)c1ccc(F)cc1", "activity change, negative = inhibition": "4.91% (inactive)"}, {"molecule": "C[C@@H]1CN([C@@H](C)CO)C(=O)c2cccc(NC(=O)Nc3cccc4ccccc34)c2O[C@H]1CN(C)S(=O)(=O)c1ccc2ncsc2c1", "activity change, negative = inhibition": "-18.8% (inactive)"}, {"molecule": "C[C@@H]1CN([C@@H](C)CO)C(=O)c2cccc(NS(=O)(=O)c3ccccc3)c2O[C@H]1CN(C)Cc1ccc(C(F)(F)F)cc1", "activity change, negative = inhibition": "7.22% (inactive)"}, {"molecule": "COc1ccc(S(=O)(=O)N(C)C[C@@H]2Oc3c(NC(=O)Nc4cccc5ccccc45)cccc3C(=O)N([C@@H](C)CO)C[C@H]2C)cc1OC", "activity change, negative = inhibition": "-11.6% (inactive)"}, {"molecule": "COc1ccc(S(=O)(=O)N(C)C[C@@H]2Oc3ccc(NC(=O)Nc4cccc5ccccc45)cc3C(=O)N([C@@H](C)CO)C[C@H]2C)cc1", "activity change, negative = inhibition": "5.17% (inactive)"}, {"molecule": "C[C@@H]1CN([C@@H](C)CO)C(=O)c2cccc(NC(=O)Nc3cccc4ccccc34)c2O[C@H]1CN(C)CC1CC1", "activity change, negative = inhibition": "-6.43% (inactive)"}, {"molecule": "C[C@@H]1CN([C@@H](C)CO)C(=O)c2cccc(NC(=O)Nc3cccc4ccccc34)c2O[C@H]1CN(C)S(=O)(=O)c1ccc2c(c1)oc(=O)n2C", "activity change, negative = inhibition": "0.941% (inactive)"}, {"molecule": "COc1ccc(S(=O)(=O)N(C)C[C@@H]2Oc3c(NC(=O)Nc4cccc5ccccc45)cccc3C(=O)N([C@@H](C)CO)C[C@H]2C)cc1F", "activity change, negative = inhibition": "5.84% (inactive)"}, {"molecule": "C[C@@H]1CN([C@H](C)CO)C(=O)c2cccc(NC(=O)Nc3ccccc3)c2O[C@H]1CN(C)S(=O)(=O)c1ccc(Cl)cc1", "activity change, negative = inhibition": "-6.09% (inactive)"}, {"molecule": "COc1ccc(S(=O)(=O)N(C)C[C@H]2Oc3c(NC(=O)Nc4cccc5ccccc45)cccc3C(=O)N([C@H](C)CO)C[C@H]2C)cc1", "activity change, negative = inhibition": "-14.4% (inactive)"}, {"molecule": "C[C@@H]1CN([C@@H](C)CO)C(=O)c2cccc(NC(=O)Nc3cccc4ccccc34)c2O[C@H]1CN(C)C(=O)Nc1ccc2c(c1)OCO2", "activity change, negative = inhibition": "32.4% (inactive)"}, {"molecule": "COc1ccc(S(=O)(=O)N(C)C[C@@H]2Oc3c(NC(=O)NC4CCCCC4)cccc3C(=O)N([C@@H](C)CO)C[C@H]2C)cc1", "activity change, negative = inhibition": "-7.02% (inactive)"}, {"molecule": "COc1cccc(S(=O)(=O)N(C)C[C@@H]2Oc3c(NC(=O)Nc4cccc5ccccc45)cccc3C(=O)N([C@@H](C)CO)C[C@H]2C)c1", "activity change, negative = inhibition": "14.2% (inactive)"}, {"molecule": "COc1ccc(S(=O)(=O)N(C)C[C@@H]2Oc3c(NC(=O)Nc4cccc5ccccc45)cccc3C(=O)N([C@@H](C)CO)C[C@H]2C)cc1", "activity change, negative = inhibition": "-10.2% (inactive)"}, {"molecule": "Cc1ccc(S(=O)(=O)N(C)C[C@@H]2Oc3c(NC(=O)Nc4ccccc4)cccc3C(=O)N([C@@H](C)CO)C[C@H]2C)cc1", "activity change, negative = inhibition": "-11.7% (inactive)"}, {"molecule": "C[C@@H]1CN([C@H](C)CO)C(=O)c2cccc(NC(=O)Nc3cccc4ccccc34)c2O[C@H]1CN(C)S(=O)(=O)c1ccc(Cl)cc1", "activity change, negative = inhibition": "-4.82% (inactive)"}, {"molecule": "C[C@@H]1CN([C@@H](C)CO)C(=O)c2cccc(NC(=O)Nc3cccc4ccccc34)c2O[C@H]1CN(C)S(=O)(=O)c1ccc2c(c1)OCC2", "activity change, negative = inhibition": "3.67% (inactive)"}, {"molecule": "COc1ccc(NC(=O)Nc2cccc3c2O[C@@H](CN(C)S(=O)(=O)c2ccc(OC)cc2)[C@H](C)CN([C@@H](C)CO)C3=O)cc1", "activity change, negative = inhibition": "-9.51% (inactive)"}]}, {"test_system": "INS-1E cytokine-induced caspase-3/7 luminescence, 48 h", "assay": "reduction of caspase-3/7 signal in INS-1E – INS-1E rat cells, dry powder, set 2, orthogonal assay for beta-cell apoptosis inhibitor project, dose response (AID 488936)", "settings": "not given", "summary_of_the_method": "as §1", "values": [{"molecule": "C[C@@H]1CN([C@@H](C)CO)C(=O)c2cccc(NC(=O)Nc3cccc(Cl)c3Cl)c2O[C@H]1CN(C)S(=O)(=O)c1ccc2c(c1)OCCO2", "AC50": "> 26 µM (inactive)"}, {"molecule": "COc1ccc(S(=O)(=O)N(C)C[C@@H]2Oc3c(NC(=O)Nc4ccccc4)cccc3C(=O)N([C@@H](C)CO)C[C@H]2C)cc1", "AC50": "> 26 µM (inactive)"}, {"molecule": "COc1ccc(S(=O)(=O)N(C)C[C@@H]2Oc3c(NC(=O)Nc4cccc5ccccc45)cccc3C(=O)N([C@H](C)CO)C[C@H]2C)cc1", "AC50": "> 23.5 µM (inactive)"}, {"molecule": "C[C@@H]1CN([C@@H](C)CO)C(=O)c2cccc(NC(=O)Nc3cccc4ccccc34)c2O[C@H]1CN(C)S(=O)(=O)c1ccc2c(n1)N(C)CCO2", "AC50": "> 26 µM (inactive)"}]}]}
